Experimental data from ChEMBL document CHEMBL3612047, “Synthesis, antiproliferative activity and possible mechanism of action of novel 2-acetamidobenzamides bearing the 2-phenoxy functionality” (Bioorg Med Chem, 2015).
The source made the active and inactive calls. The calls are words filed in the database; no cut-off is given here.

Assays:
[1] = Cytotoxicity against human HuDe cells incubated for 72 hrs by MTT assay; type: cell-based
Outline: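 HuDe primary culture from human epidermis, seeded at 2 × 10⁴ cells/mL. Test drugs at different concentrations, or 0.1% DMSO, added 24 h after seeding, with 72 h exposure. MTT (5 mg/mL in PBS) then applied for 3 h at 37 °C. Formazan solubilized with isopropanol/triton X-100/HCl and read at 570 nm with 690 nm blank.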

K562 [2] = experiment: Induction of morphological changes in human K562 cells assessed as cell detachment at 10 and 25 uM incubated for 48 hrs by light microscopy; type: functional, cell-based
Outline: (§1)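 K562 cells (8 × 10³/well) plated on poly-D-lysine-coated wells and treated at 10 or 25 μM for 48 h. Examined by light microscopy at 200× for shape, detachment, cell number and cell size.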

SNB-19 = experiment: Growth inhibition of human SNB19 cells by NCI standard protocol based method; type: functional
Outline: (§2)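 NCI 60-cell-line screen, standard NCI protocol. Single high dose of 10⁻⁵ M first, then a 5-dose assay across the full panel. Reported as GI₅₀, TGI and LC₅₀, the molar concentrations giving 50% net growth inhibition, total growth inhibition and 50% net cell death. Where an effect was not reached, the highest tested concentration was used.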

K562 [3] = experiment: Induction of apoptosis in human K562 cells assessed as nuclear fragmentation at 10 uM incubated for 48 hrs by Hoechst 33342 staining based fluorescence microscopy; type: functional, cell-based
Outline: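 K562 cells (8 × 10³/well) on poly-D-lysine-coated wells, allowed to adhere overnight. Stained with Hoechst 33342 for 30 min, washed with PBS, resuspended in medium, then treated at 10 μM for 48 h.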

Tubulin (Homo sapiens) = Tubulin (Homo sapiens) (UniProt P68371+Q9H4B7+P0DPH7+P68366+Q13509+Q71U36+P04350+Q3ZCM7+P07437+P68363+Q9BQE3+Q6PEY2+Q13885+Q9BVA1+Q9BUF5); experiment: Inhibition of tubulin (unknown origin) assembly; type: protein-complex assay
NCI-H460 = experiment: Growth inhibition of human NCI-H460 cells by NCI standard protocol based method; type: functional
Outline: (§3)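 NCI full 60-cell-line panel, 5-dose assay to the NCI standard protocol. GI₅₀ is the molar concentration inhibiting 50% net cell growth. Mean graph midpoint is averaged over all lines; where the effect is not reached, the highest tested concentration is used.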

T47D = experiment: Growth inhibition of human T47D cells by NCI standard protocol based method; type: functional; outline: as §2
SN12C = experiment: Growth inhibition of human SN12C cells by NCI standard protocol based method; type: functional; outline: as §2
K562 [4] = experiment: Induction of apoptosis in human K562 cells assessed as early apoptotic cells level at 10 uM incubated for 24 hrs by Annexin-V and propidium iodide staining staining based flow cytometry (reference value: 1.6%); type: functional
[5] = Growth inhibition of human NCI60 cells assessed as cell growth level at 10 uM by NCI standard protocol based method; type: functional; set-up: scale not given: the % may be the effect or the level left
Outline: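 NCI 60-cell-line screen (leukemia, lung, colon, melanoma, renal, ovarian, brain, breast, prostate) run to the NCI standard protocol. Single high dose of 10⁻⁵ M, read as growth percent. Mean graph midpoint is the arithmetic mean over all lines tested.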

K562 [6] = experiment: Induction of apoptosis in human K562 cells assessed as reduction in pro-caspase-3 levels at 10 uM incubated for 48 hrs by Western blot method relative to basal level; type: functional; conditions: K562, 48 h
Outline: (§4)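 K562 cells were seeded at 1.5 × 10⁵/well and treated 48 h. Lysate protein was measured by Lowry assay and run on SDS-PAGE. Blots on nitrocellulose were probed with alkaline phosphatase-conjugated antibodies to pro-caspases 3 and 6. Loading was checked by Ponceau red and β-actin immunoblot, with level expressed against basal. Three independent experiments.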

K562 [7] = experiment: Induction of morphological changes in human K562 cells at 10 and 25 uM incubated for 48 hrs by light microscopy; type: functional, cell-based; outline: as §1
K562 [8] = experiment: Induction of cell cycle arrest in human K562 cells assessed as accumulation at G0/G1 phase at 10 uM incubated for 24 hrs by propidium iodide staining based flow cytometry (reference value: 54.9%); type: functional
K562 [9] = experiment: Induction of apoptosis in human K562 cells assessed as necrotic cells level at 10 uM incubated for 24 hrs by Annexin-V and propidium iodide staining staining based flow cytometry (reference value: 0.3%); type: functional
K562 [10] = experiment: Induction of cell cycle arrest in human K562 cells assessed as accumulation at G0/G1 phase at 10 uM incubated for 48 hrs by propidium iodide staining based flow cytometry (reference value: 56.6%); type: functional
[11] = Growth inhibition of human LOXIMVI cells by NCI standard protocol based method; type: functional; conditions: LOX IMVI; outline: as §3
K562 [12] = experiment: Reduction in cell size of human K562 cells at 10 and 25 uM incubated for 48 hrs by light microscopy; type: functional, cell-based; outline: as §1
UACC-257 = experiment: Growth inhibition of human UACC257 cells by NCI standard protocol based method; type: functional; outline: as §2
OVCAR-8 = experiment: Growth inhibition of human OVCAR8 cells by NCI standard protocol based method; type: functional; outline: as §3
K562 [13] = experiment: Induction of cell cycle arrest in human K562 cells assessed as accumulation at G2/M phase at 10 uM incubated for 48 hrs by propidium iodide staining based flow cytometry (reference value: 27.4%); type: functional
K562 [14] = experiment: Induction of cell cycle arrest in human K562 cells assessed as accumulation at G2/M phase at 10 uM incubated for 24 hrs by propidium iodide staining based flow cytometry (reference value: 31.6%); type: functional
NCI-H322M = experiment: Growth inhibition of human NCI-H322M cells by NCI standard protocol based method; type: functional; outline: as §3
MDA-MB-231 = experiment: Growth inhibition of human MDA-MB-231 cells by NCI standard protocol based method; type: functional; outline: as §3
K562 [15] = experiment: Reduction in cell number of human K562 cells at 10 and 25 uM incubated for 48 hrs by light microscopy; type: functional, cell-based; outline: as §1
NCI/ADR-RES = experiment: Growth inhibition of human NCI/ADR-RES cells by NCI standard protocol based method; type: functional; outline: as §3
[16] = Growth inhibition of human Hs578T cells by NCI standard protocol based method; type: functional; conditions: Hs-578T; outline: as §3
NCI-H522 = experiment: Growth inhibition of human NCI-H522 cells by NCI standard protocol based method; type: functional; outline: as §3
TK-10 = experiment: Growth inhibition of human TK10 cells by NCI standard protocol based method; type: functional; outline: as §2
SK-MEL-28 = experiment: Growth inhibition of human SK-MEL-28 cells by NCI standard protocol based method; type: functional; outline: as §3
SK-MEL-5 = experiment: Growth inhibition of human SK-MEL-5 cells by NCI standard protocol based method; type: functional; outline: as §3
HCT-116 = experiment: Growth inhibition of human HCT116 cells by NCI standard protocol based method; type: functional; outline: as §3
A549 = experiment: Growth inhibition of human A549/ATCC cells by NCI standard protocol based method; type: functional; outline: as §3
K562 [17] = experiment: Induction of apoptosis in human K562 cells assessed as reduction in pro-caspase-6 levels at 10 uM incubated for 48 hrs by Western blot method relative to basal level; type: functional; conditions: K562, 48 h; outline: as §4
OVCAR-4 = experiment: Growth inhibition of human OVCAR4 cells by NCI standard protocol based method; type: functional; outline: as §3

Row | SMILES | IC50 [1] [µM] | GI50 (SNB-19) [µM] | inhibition (Tubulin (Homo sapiens)) | GI50 (NCI-H460) [nM] | GI50 (T47D) [µM] | GI50 (SN12C) [µM] | Activity [5] [%] | GI50 [11] [nM] | GI50 (UACC-257) [µM] | GI50 (OVCAR-8) [µM] | GI50 (NCI-H322M) [µM] | GI50 (MDA-MB-231) [nM] | GI50 (NCI/ADR-RES) [nM] | GI50 [16] [nM] | GI50 (NCI-H522) [nM] | GI50 (TK-10) [µM] | GI50 (SK-MEL-28) [µM] | GI50 (SK-MEL-5) [nM] | GI50 (HCT-116) [nM] | GI50 (A549) [nM] | also measured
1 | NC(=O)c1cc(I)ccc1NC(=O)COc1ccccc1 | 318 | 0.913 | inactive | 425 | 0.556 | 0.945 | 24.31 | 822 | 41.7 | 0.904 | 0.705 | 1280 | 344 | 630 | 630 | 8.11 | 1.79 | 533 | 517 | 732 | Activity (K562 [2]): Active; Activity (K562 [3]): Active; Activity (K562 [4]): 24.5%; inhibition at 10 µM (K562 [6]): 40%; Activity (K562 [7]): Active; Activity (K562 [8]): 78.5%; Activity (K562 [9]): 0.9%; Activity (K562 [10]): 45.2%; Activity (K562 [12]): Active; Activity (K562 [13]): 13.3%; Activity (K562 [14]): 2.4%; Activity (K562 [15]): Active; inhibition at 10 µM (K562 [17]): 20%
2 | COc1cc(NC(=O)COc2ccccc2)c(C(N)=O)cc1OC | 163 | 3.31 | inactive | 529 | 3.46 | 3.12 | 27.38 | 1810 | > 100 | 3.01 | 5.77 | 2390 | 487 | 771 | 410 | 14.4 | 24.2 | 766 | 620 | 917 | Activity (K562 [2]): Active; Activity (K562 [3]): Active; Activity (K562 [4]): 22.7%; inhibition at 10 µM (K562 [6]): 50%; Activity (K562 [7]): Active; Activity (K562 [8]): 80%; Activity (K562 [9]): 2.3%; Activity (K562 [10]): 39.4%; Activity (K562 [12]): Active; GI50 (OVCAR-4): > 100 µM; Activity (K562 [13]): 31.2%; Activity (K562 [14]): 2.8%; Activity (K562 [15]): Active; inhibition at 10 µM (K562 [17]): 50%
3 | NC(=O)c1cc(Cl)ccc1NC(=O)COc1ccccc1 | 808 | 11.7 | inactive | 3000 | 6.87 | 17 | 46.4 | 8330 | – | 7.06 | 7.09 | 9010 | 1430 | 4650 | 3780 | 63.8 | 6.25 | 7450 | 2720 | 7060 | –
4 | COc1ccc(NC(=O)COc2ccccc2)c(C(N)=O)c1 | 942 | 3.2 | inactive | 484 | – | 3.09 | 25.81 | 869 | > 100 | 3.13 | 2.1 | 2030 | 418 | 592 | 1190 | 23.8 | 0.502 | 1680 | 518 | 908 | GI50 (OVCAR-4): > 100 µM
